In ChEMBL document CHEMBL1914320, “C4-alkylthiols with activity against Moraxella catarrhalis and Mycobacterium tuberculosis” (Bioorg Med Chem, 2011):
Converted amounts (≈) assume the structure as drawn. The source made the active and inactive calls. The rule behind the calls is not given here.

Assays:
Moraxella catarrhalis [1] = experiment: Antibacterial activity against beta-lactamase producing Moraxella catarrhalis isolate 1 at 10 ug/disc after overnight incubation by disc diffusion assay; assay type: functional
Summary of the method: (§1)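 Isolates were held at −80 °C. Five colonies were suspended in Mueller-Hinton broth to a 0.5 McFarland density and swabbed onto MH agar. Discs carried 10 μg compound, applied in methanol and dried at room temperature. Plates were incubated overnight at 37 °C, and the zone of inhibition was measured in mm from the disc edge. Controls were methanol-only and penicillin discs. Run blinded, in triplicate.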

Escherichia coli [2] = experiment: Antibacterial activity against non-beta-lactamase producing Escherichia coli ATCC 25922 at 10 ug/disc after overnight incubation by disc diffusion assay; assay type: functional, organism-based; summary of the method: as §1
Moraxella catarrhalis [3] = experiment: Antibacterial activity against beta-lactamase producing Moraxella catarrhalis isolate 2 at 10 ug/disc after overnight incubation by disc diffusion assay; assay type: functional; conditions: for zone of inhibition at 10 µg/disc: read-out: IZ; summary of the method: as §1
Pseudomonas aeruginosa [4] = experiment: Antibacterial activity against non-beta-lactamase producing Pseudomonas aeruginosa ATCC 27853 at 10 ug/disc after overnight incubation by disc diffusion assay; assay type: functional, organism-based; summary of the method: as §1
Staphylococcus aureus [5] = experiment: Antibacterial activity against non-beta-lactamase producing Staphylococcus aureus ATCC 25923 at 10 ug/disc after overnight incubation by disc diffusion assay; assay type: functional, organism-based; summary of the method: as §1
Moraxella catarrhalis [6] = experiment: Antibacterial activity against beta-lactamase producing Moraxella catarrhalis isolate 3 at 10 ug/disc after overnight incubation by disc diffusion assay; assay type: functional; summary of the method: as §1
Moraxella catarrhalis [7] = experiment: Antibacterial activity against beta-lactamase producing Moraxella catarrhalis isolate 3 at 10 ug/disc after overnight incubation by disc diffusion assay in presence of 1 mol equiv of glutathione; assay type: functional
Staphylococcus aureus [8] = experiment: Antibacterial activity against non-beta-lactamase producing Staphylococcus aureus ATCC 25923 after 48 hrs by microdilution broth method; assay type: functional, organism-based
Summary of the method: (§2)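 Broth microdilution followed CLSI guidelines. Compound was dissolved in 95% ethanol, diluted at least 10-fold into Mueller-Hinton broth, then serially two-fold diluted from 500 to 15.6 μg/mL. Actively growing culture was added at 5 × 10^5 cells/mL. Plates ran 48 h at 37 °C, scored for visible growth at 24 and 48 h. MIC was the lowest concentration without growth. For MBC, 10 μL from each clear well was plated on MH agar. Controls were ethanol and penicillin. Triplicate.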

Moraxella catarrhalis [9] = experiment: Antibacterial activity against beta-lactamase producing Moraxella catarrhalis isolate 4 at 10 ug/disc after overnight incubation by disc diffusion assay in presence of 1 mol equiv of glutathione; assay type: functional; conditions: read-out: IZ
Moraxella catarrhalis [10] = experiment: Antibacterial activity against beta-lactamase producing Moraxella catarrhalis isolate 2 at 10 ug/disc after overnight incubation by disc diffusion assay in presence of 1 mol equiv of glutathione; assay type: functional; conditions: read-out: IZ
Moraxella catarrhalis [11] = experiment: Antibacterial activity against beta-lactamase producing Moraxella catarrhalis isolate 4 at 10 ug/disc after overnight incubation by disc diffusion assay; assay type: functional; conditions: for zone of inhibition at 10 µg/disc: read-out: IZ; summary of the method: as §1
Enterococcus faecalis [12] = experiment: Antibacterial activity against non-beta-lactamase producing Enterococcus faecalis ATCC 29212 at 10 ug/disc after overnight incubation by disc diffusion assay; assay type: functional, organism-based; summary of the method: as §1
Moraxella catarrhalis [13] = experiment: Antibacterial activity against beta-lactamase producing Moraxella catarrhalis isolate 6 at 10 ug/disc after overnight incubation by disc diffusion assay; assay type: functional; summary of the method: as §1
Enterococcus faecalis [14] = experiment: Antibacterial activity against non-beta-lactamase producing Enterococcus faecalis ATCC 29212 after 48 hrs by microdilution broth method; assay type: functional, organism-based; summary of the method: as §2
Moraxella catarrhalis [15] = experiment: Antibacterial activity against beta-lactamase producing Moraxella catarrhalis isolate 5 at 10 ug/disc after overnight incubation by disc diffusion assay in presence of 1 mol equiv of glutathione; assay type: functional; conditions: read-out: IZ
Moraxella catarrhalis [16] = experiment: Antibacterial activity against beta-lactamase producing Moraxella catarrhalis isolate 1 at 10 ug/disc after overnight incubation by disc diffusion assay in presence of 1 mol equiv of glutathione; assay type: functional
Escherichia coli [17] = experiment: Antibacterial activity against non-beta-lactamase producing Escherichia coli ATCC 25922 after 48 hrs by microdilution broth method; assay type: functional, organism-based; summary of the method: as §2
Moraxella catarrhalis [18] = experiment: Antibacterial activity against beta-lactamase producing Moraxella catarrhalis isolate 6 at 10 ug/disc after overnight incubation by disc diffusion assay in presence of 1 mol equiv of glutathione; assay type: functional
Moraxella catarrhalis [19] = experiment: Antibacterial activity against beta-lactamase producing Moraxella catarrhalis isolate 5 at 10 ug/disc after overnight incubation by disc diffusion assay; assay type: functional; conditions: for zone of inhibition at 10 µg/disc: read-out: IZ; summary of the method: as §1
Pseudomonas aeruginosa [20] = experiment: Antibacterial activity against non-beta-lactamase producing Pseudomonas aeruginosa ATCC 27853 after 48 hrs by microdilution broth method; assay type: functional, organism-based; summary of the method: as §2
Moraxella catarrhalis [21] = experiment: Antibacterial activity against beta-lactamase producing Moraxella catarrhalis isolate 2 after 48 hrs incubation by microdilution broth method; assay type: functional; conditions: isolate 2, 48 h; summary of the method: as §2
[22] = test system: Mycobacterium tuberculosis; experiment: Antimycobacterial activity against wild type Mycobacterium tuberculosis H37Rv by Alamar blue assay; assay type: functional
Moraxella catarrhalis [23] = experiment: Antibacterial activity against beta-lactamase producing Moraxella catarrhalis isolate 6 after 48 hrs incubation by microdilution broth method; assay type: functional; conditions: isolate 6, 48 h; summary of the method: as §2
Moraxella catarrhalis [24] = experiment: Antibacterial activity against beta-lactamase producing Moraxella catarrhalis isolate 1 after 48 hrs incubation by microdilution broth method; assay type: functional; conditions: isolate 1, 48 h; summary of the method: as §2
Moraxella catarrhalis [25] = experiment: Antibacterial activity against beta-lactamase producing Moraxella catarrhalis isolate 3 after 48 hrs incubation by microdilution broth method; assay type: functional; conditions: isolate 3, 48 h; summary of the method: as §2
Moraxella catarrhalis [26] = experiment: Antibacterial activity against beta-lactamase producing Moraxella catarrhalis isolate 5 after 48 hrs incubation by microdilution broth method; assay type: functional; conditions: isolate 5, 48 h; summary of the method: as §2
Moraxella catarrhalis [27] = experiment: Antibacterial activity against beta-lactamase producing Moraxella catarrhalis isolate 4 after 48 hrs incubation by microdilution broth method; assay type: functional; conditions: isolate 4, 48 h; summary of the method: as §2

Structure (SMILES) | inhibition zone (IZ) (Moraxella catarrhalis [1]) | Activity (Escherichia coli [2]) | zone of inhibition at 10 µg/disc (Moraxella catarrhalis [3]) [mm] | Activity (Pseudomonas aeruginosa [4]) | Activity (Staphylococcus aureus [5]) | Activity (Staphylococcus aureus [8]) | zone of inhibition at 10 µg/disc (Moraxella catarrhalis [9]) [mm] | zone of inhibition at 10 µg/disc (Moraxella catarrhalis [10]) [mm] | zone of inhibition at 10 µg/disc (Moraxella catarrhalis [11]) [mm] | Activity (Enterococcus faecalis [12]) | Activity (Enterococcus faecalis [14]) | Activity (Escherichia coli [17]) | Activity (Pseudomonas aeruginosa [20]) | MBC (Moraxella catarrhalis [21]) [µg/mL] | MBC [22] [µg/mL] | MBC (Moraxella catarrhalis [23]) [µg/mL] | MBC (Moraxella catarrhalis [24]) [µg/mL] | MBC (Moraxella catarrhalis [25]) [µg/mL] | MBC (Moraxella catarrhalis [26]) [µg/mL] | MBC (Moraxella catarrhalis [27]) [µg/mL] | other results
CC(=O)SC1CC(=O)N1S(=O)(=O)O (racemic) | inactive | inactive | 12 | inactive | inactive | inactive | 14 | 11 | 12 | inactive | inactive | inactive | inactive | – | – | – | – | – | – | – | zone of inhibition at 10 µg/disc (Moraxella catarrhalis [6]; read-out: IZ): 17 mm; zone of inhibition at 10 µg/disc (Moraxella catarrhalis [7]; read-out: IZ): 12 mm; zone of inhibition at 10 µg/disc (Moraxella catarrhalis [13]; read-out: IZ): 11 mm; zone of inhibition at 10 µg/disc (Moraxella catarrhalis [15]): 18 mm; inhibition zone (IZ) (Moraxella catarrhalis [16]): inactive; zone of inhibition at 10 µg/disc (Moraxella catarrhalis [18]; read-out: IZ): 12 mm; zone of inhibition at 10 µg/disc (Moraxella catarrhalis [19]): 17 mm
O=C1CC(Sc2ccc(O)cc2)N1 (racemic) | – | inactive | – | inactive | inactive | inactive | – | – | – | inactive | inactive | inactive | inactive | < 15.6 | > 200 | < 15.6 | > 500 | < 15.6 | < 15.6 | < 15.6 | –
O=C1CC(Sc2cccs2)N1 (racemic) | inactive | inactive | – | inactive | inactive | inactive | – | – | – | inactive | inactive | inactive | inactive | > 500 | 100 (≈ 540 µM) | > 500 | > 500 | 500 (≈ 2700 µM) | 500 (≈ 2700 µM) | 500 (≈ 2700 µM) | inhibition zone (IZ) (Moraxella catarrhalis [3]): inactive; inhibition zone (IZ) (Moraxella catarrhalis [6]): inactive; inhibition zone (IZ) (Moraxella catarrhalis [11]): inactive; inhibition zone (IZ) (Moraxella catarrhalis [19]): inactive
O=C1CC(Sc2ccc(S)cc2)N1 (racemic) | inactive | inactive | 8 | inactive | inactive | inactive | 7 | 7 | 7 | inactive | inactive | inactive | inactive | 125 (≈ 592 µM) | 25 (≈ 118 µM) | 125 (≈ 592 µM) | 250 (≈ 1180 µM) | 125 (≈ 592 µM) | 125 (≈ 592 µM) | 500 (≈ 2370 µM) | inhibition zone (IZ) (Moraxella catarrhalis [6]): inactive; inhibition zone (IZ) (Moraxella catarrhalis [7]): inactive; inhibition zone (IZ) (Moraxella catarrhalis [13]): inactive; zone of inhibition at 10 µg/disc (Moraxella catarrhalis [15]): 7 mm; zone of inhibition at 10 µg/disc (Moraxella catarrhalis [16]; read-out: IZ): 7 mm; inhibition zone (IZ) (Moraxella catarrhalis [18]): inactive; zone of inhibition at 10 µg/disc (Moraxella catarrhalis [19]): 8 mm
